Laboratory results published in ChEMBL document CHEMBL4689842, “EUbOPEN Chemogenomics Library wave 1” (2021).
“And” between values parts separate entries of the source, which are not always exact repeats. Identical values can stand only once.

Tested on: HEK-293T
Test: Multiplex assay against HEK293T;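 as to Population Tubulin-Different-Phenotype (%): share of the cells with healthy nuclei that show this phenotype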
Assay type: toxicity, cell-based
Conditions: human
How it was run: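 On a CQ1 microscope at 37°C and 5% CO2, live cells were imaged after compound addition. They had been stained at seeding with Hoechst33342, BioTracker Green Microtubule Cytoskeleton Dye, MitoTracker Red and Annexin V Alexa Fluor 680. CellPathfinder machine-learning gating assigned cells to Hoechst high-intensity objects or normal cells, normal cells to healthy, pyknosed or fragmented nuclei, and pyknosed cells to mitotic or apoptotic. Tubulin, mitochondrial-mass and membrane-permeability phenotypes are per cents of healthy-nucleus cells.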

[1] = 12 h, 1 µM, compound concentration 1 uM, replicate 1
[2] = 12 h, 1 µM, compound concentration 1 uM, replicate 2
[3] = 12 h, 10 µM, compound concentration 10 uM, replicate 1
[4] = 12 h, 10 µM, compound concentration 10 uM, replicate 2
[5] = 24 h, 1 µM, compound concentration 1 uM, replicate 1
[6] = 24 h, 1 µM, compound concentration 1 uM, replicate 2
[7] = 24 h, 10 µM, compound concentration 10 uM, replicate 1
[8] = 24 h, 10 µM, compound concentration 10 uM, replicate 2
[9] = 48 h, 10 µM, compound concentration 10 uM, replicate 1
[10] = 48 h, 10 µM, compound concentration 10 uM, replicate 2

In the case of `CN[C@@H]1C[C@H]2O[C@@](C)([C@@H]1OC)n1c3ccccc3c3c4c(c5c6ccccc6n2c5c31)C(=O)NC4` [STAUROSPORINE], the “Population Apoptotic (%)” value [1] is reported as 27%, the “Population Fragmented Nuclei (%)” value [1] is reported as 37% and the “Population Healthy Nuclei (%)” value [1] is reported as 16%. The “Population Hoechst High Intensity Objects (%)” value [1] was 15%, the “Population Membrane Permeable-Phenotype (%)” value [1] was 16% and the “Population Mitochondria Different-Phenotype (%)” value [1] was 9%. For the same compound, the “Population Mitotic Cells (%)” value [1] was 72%, the “Population Normal (%)” value [1] was 84% and the “Population Pyknosed Nuclei (%)” value [1] was 46%. The “Population Tubulin-Different-Phenotype (%)” value [1] was 32%, the “Population Apoptotic (%)” value [2] was 9% and the “Population Fragmented Nuclei (%)” value [2] was 18%. The “Population Healthy Nuclei (%)” value [2] was 35%, the “Population Hoechst High Intensity Objects (%)” value [2] was 10% and the “Population Membrane Permeable-Phenotype (%)” value [2] was 12%. For the same compound, the “Population Mitochondria Different-Phenotype (%)” value [2] was 13%, the “Population Mitotic Cells (%)” value [2] was 90% and the “Population Normal (%)” value [2] was 89%. The “Population Tubulin-Different-Phenotype (%)” value [2] was 74%, the “Population Apoptotic (%)” value [3] was 31% and 93% and 82% and the “Population Fragmented Nuclei (%)” value [3] was 37% and 33% and 30%. For the same compound, the “Population Hoechst High Intensity Objects (%)” value [3] was 15% and 23% and 17%, the “Population Membrane Permeable-Phenotype (%)” value [3] was 20% and 15% and the “Population Normal (%)” value [3] was 84% and 76% and 82%. The “Population Pyknosed Nuclei (%)” value [3] was 48% and 65% and 66%, the “Population Tubulin-Different-Phenotype (%)” value [3] was 25% and 33% and 57% and the “Population Hoechst High Intensity Objects (%)” value [4] was 20% and 22% and 11%. The “Population Mitochondria Different-Phenotype (%)” value [4] was 23% and 35% and 18%, the “Population Normal (%)” value [4] was 79% and 77% and 88% and the “Population Pyknosed Nuclei (%)” value [4] was 52% and 55% and 35%. For the same compound, the “Population Apoptotic (%)” value [5] was 48%, the “Population Fragmented Nuclei (%)” value [5] was 35% and the “Population Healthy Nuclei (%)” value [5] was 17%. The “Population Hoechst High Intensity Objects (%)” value [5] was 15%, the “Population Membrane Permeable-Phenotype (%)” value [5] was 18% and the “Population Mitochondria Different-Phenotype (%)” value [5] was 16%. For the same compound, the “Population Mitotic Cells (%)” value [5] was 51%, the “Population Normal (%)” value [5] was 84% and the “Population Pyknosed Nuclei (%)” value [5] was 46%. The “Population Tubulin-Different-Phenotype (%)” value [5] was 29%, the “Population Apoptotic (%)” value [6] was 28% and the “Population Fragmented Nuclei (%)” value [6] was 16%. For the same compound, the “Population Healthy Nuclei (%)” value [6] was 30%, the “Population Hoechst High Intensity Objects (%)” value [6] was 14% and the “Population Membrane Permeable-Phenotype (%)” value [6] was 10%. For the same compound, the “Population Mitochondria Different-Phenotype (%)” value [6] was 25%, the “Population Mitotic Cells (%)” value [6] was 71% and the “Population Normal (%)” value [6] was 85%. The “Population Pyknosed Nuclei (%)” value [6] was 52%, the “Population Tubulin-Different-Phenotype (%)” value [6] was 73% and the “Population Apoptotic (%)” value [7] was 58% and 87% and 91%. The “Population Fragmented Nuclei (%)” value [7] was 37% and 33% and 27%, the “Population Hoechst High Intensity Objects (%)” value [7] was 19% and 21% and 24% and the “Population Normal (%)” value [7] was 80% and 75%. The “Population Pyknosed Nuclei (%)” value [7] was 46% and 65% and 70%, the “Population Fragmented Nuclei (%)” value [8] was 12% and 32% and the “Population Hoechst High Intensity Objects (%)” value [8] was 13% and 29% and 22%. For the same compound, the “Population Membrane Permeable-Phenotype (%)” value [8] was 12% and 14%, the “Population Mitochondria Different-Phenotype (%)” value [8] was 25% and 57% and 62% and the “Population Normal (%)” value [8] was 86% and 70% and 77%. The “Population Pyknosed Nuclei (%)” value [8] was 48% and 55% and 66%, the “Population Tubulin-Different-Phenotype (%)” value [8] was 86% and 61% and 87% and the “Population Apoptotic (%)” value [9] was 96% and 92%. For the same compound, the “Population Fragmented Nuclei (%)” value [9] was 36% and 37%, the “Population Healthy Nuclei (%)” value [9] was 0% and 1% and the “Population Hoechst High Intensity Objects (%)” value [9] was 22% and 19%. The “Population Membrane Permeable-Phenotype (%)” value [9] was 0%, the “Population Mitochondria Different-Phenotype (%)” value [9] was 100% and 80% and the “Population Mitotic Cells (%)” value [9] was 3% and 7%. For the same compound, the “Population Normal (%)” value [9] was 77% and 80%, the “Population Pyknosed Nuclei (%)” value [9] was 62% and the “Population Tubulin-Different-Phenotype (%)” value [9] was 100% and 60%. For the same compound, the “Population Apoptotic (%)” value [10] was 97% and 93%, the “Population Fragmented Nuclei (%)” value [10] was 23% and 21% and the “Population Healthy Nuclei (%)” value [10] was 19% and 17%. The “Population Hoechst High Intensity Objects (%)” value [10] was 21% and 26%, the “Population Membrane Permeable-Phenotype (%)” value [10] was 6% and 5% and the “Population Mitochondria Different-Phenotype (%)” value [10] was 66% and 73%. The “Population Mitotic Cells (%)” value [10] was 2% and 6%, the “Population Normal (%)” value [10] was 73% and the “Population Pyknosed Nuclei (%)” value [10] was 57% and 61%. The “Population Tubulin-Different-Phenotype (%)” value [10] was 72% and 84%.

With `Cl.O=C(c1ccc(Nc2nccc(-c3cc4ccccc4s3)n2)cc1)N1CCC(N2CCCC2)CC1` the “Population Apoptotic (%)” value [1] was 28%, the “Population Fragmented Nuclei (%)” value [1] was 10% and the “Population Healthy Nuclei (%)” value [1] was 59%. For the same compound, the “Population Hoechst High Intensity Objects (%)” value [1] was 8%, the “Population Membrane Permeable-Phenotype (%)” value [1] was 17% and the “Population Mitochondria Different-Phenotype (%)” value [1] was 14%. For the same compound, the “Population Mitotic Cells (%)” value [1] was 71%, the “Population Normal (%)” value [1] was 91% and the “Population Pyknosed Nuclei (%)” value [1] was 29%. The “Population Tubulin-Different-Phenotype (%)” value [1] was 73%, the “Total Cell Count” value [1] was 657 and the “Population Apoptotic (%)” value [2] was 12%. The “Population Fragmented Nuclei (%)” value [2] was 4%, the “Population Healthy Nuclei (%)” value [2] was 89% and the “Population Hoechst High Intensity Objects (%)” value [2] was 3%. For the same compound, the “Population Membrane Permeable-Phenotype (%)” value [2] was 11%, the “Population Mitochondria Different-Phenotype (%)” value [2] was 20% and the “Population Mitotic Cells (%)” value [2] was 87%. The “Population Normal (%)” value [2] was 96%, the “Population Pyknosed Nuclei (%)” value [2] was 6% and the “Population Tubulin-Different-Phenotype (%)” value [2] was 67%. For the same compound, the “Total Cell Count” value [2] was 1518, the “Population Apoptotic (%)” value [3] was 32% and 71% and the “Population Fragmented Nuclei (%)” value [3] was 13% and 26%. The “Population Healthy Nuclei (%)” value [3] was 21% and 0%, the “Population Hoechst High Intensity Objects (%)” value [3] was 17% and 23% and the “Population Membrane Permeable-Phenotype (%)” value [3] was 4% and 0%. For the same compound, the “Population Mitochondria Different-Phenotype (%)” value [3] was 66% and 100%, the “Population Mitotic Cells (%)” value [3] was 67% and 28% and the “Population Normal (%)” value [3] was 82% and 76%. For the same compound, the “Population Pyknosed Nuclei (%)” value [3] was 65% and 72%, the “Population Tubulin-Different-Phenotype (%)” value [3] was 75% and 100% and the “Population Fragmented Nuclei (%)” value [4] was 3% and 9%. For the same compound, the “Population Hoechst High Intensity Objects (%)” value [4] was 9% and 10%, the “Population Membrane Permeable-Phenotype (%)” value [4] was 6% and the “Population Mitochondria Different-Phenotype (%)” value [4] was 68% and 75%. The “Population Normal (%)” value [4] was 90% and 89%, the “Population Pyknosed Nuclei (%)” value [4] was 58% and 87% and the “Population Tubulin-Different-Phenotype (%)” value [4] was 97%. The “Population Apoptotic (%)” value [5] was 17%, the “Population Fragmented Nuclei (%)” value [5] was 8% and the “Population Healthy Nuclei (%)” value [5] was 79%. The “Population Hoechst High Intensity Objects (%)” value [5] was 7%, the “Population Membrane Permeable-Phenotype (%)” value [5] was 24% and the “Population Mitochondria Different-Phenotype (%)” value [5] was 9%. For the same compound, the “Population Mitotic Cells (%)” value [5] was 82%, the “Population Normal (%)” value [5] was 92% and the “Population Pyknosed Nuclei (%)” value [5] was 11%. The “Population Tubulin-Different-Phenotype (%)” value [5] was 64%, the “Total Cell Count” value [5] was 845 and the “Population Apoptotic (%)” value [6] was 3%. For the same compound, the “Population Fragmented Nuclei (%)” value [6] was 14%, the “Population Healthy Nuclei (%)” value [6] was 82% and the “Population Hoechst High Intensity Objects (%)” value [6] was 3%. The “Population Membrane Permeable-Phenotype (%)” value [6] was 14%, the “Population Mitochondria Different-Phenotype (%)” value [6] was 4% and the “Population Mitotic Cells (%)” value [6] was 96%. For the same compound, the “Population Normal (%)” value [6] was 96%, the “Population Pyknosed Nuclei (%)” value [6] was 2% and the “Population Tubulin-Different-Phenotype (%)” value [6] was 42%. For the same compound, the “Total Cell Count” value [6] was 2625, the “Population Apoptotic (%)” value [7] was 80% and 55% and the “Population Fragmented Nuclei (%)” value [7] was 24% and 18%. For the same compound, the “Population Healthy Nuclei (%)” value [7] was 0% and 14%, the “Population Hoechst High Intensity Objects (%)” value [7] was 28% and 19% and the “Population Membrane Permeable-Phenotype (%)” value [7] was 0% and 8%. The “Population Mitotic Cells (%)” value [7] was 19% and 44%, the “Population Normal (%)” value [7] was 71% and 80% and the “Population Pyknosed Nuclei (%)” value [7] was 75% and 67%. The “Population Apoptotic (%)” value [8] was 58% and 99%, the “Population Fragmented Nuclei (%)” value [8] was 7% and 14% and the “Population Hoechst High Intensity Objects (%)” value [8] was 17% and 16%. The “Population Membrane Permeable-Phenotype (%)” value [8] was 9%, the “Population Mitochondria Different-Phenotype (%)” value [8] was 84% and 66% and the “Population Normal (%)” value [8] was 82% and 83%. The “Population Pyknosed Nuclei (%)” value [8] was 79% and 81%, the “Population Tubulin-Different-Phenotype (%)” value [8] was 64% and 66% and the “Population Apoptotic (%)” value [9] was 82%. For the same compound, the “Population Fragmented Nuclei (%)” value [9] was 35%, the “Population Healthy Nuclei (%)” value [9] was 0% and the “Population Hoechst High Intensity Objects (%)” value [9] was 30%. The “Population Membrane Permeable-Phenotype (%)” value [9] was 0%, the “Population Mitochondria Different-Phenotype (%)” value [9] was 100% and the “Population Mitotic Cells (%)” value [9] was 17%. The “Population Normal (%)” value [9] was 69%, the “Population Pyknosed Nuclei (%)” value [9] was 63% and the “Population Tubulin-Different-Phenotype (%)” value [9] was 100%. The “Total Cell Count” value [9] was 159, the “Population Apoptotic (%)” value [10] was 100% and the “Population Fragmented Nuclei (%)” value [10] was 19%. The “Population Healthy Nuclei (%)” value [10] was 4%, the “Population Hoechst High Intensity Objects (%)” value [10] was 17% and the “Population Membrane Permeable-Phenotype (%)” value [10] was 16%. For the same compound, the “Population Mitochondria Different-Phenotype (%)” value [10] was 83%, the “Population Mitotic Cells (%)” value [10] was 0% and the “Population Normal (%)” value [10] was 82%. The “Population Pyknosed Nuclei (%)” value [10] was 75%, the “Population Tubulin-Different-Phenotype (%)” value [10] was 66% and the “Total Cell Count” value [10] was 146.
